# Measurements published in ChEMBL document CHEMBL5653625, “P21-Activated Kinase Inhibitors FRAX486 and IPA3: Inhibition of Prostate Stromal Cell Growth and Effects on Smooth Muscle Contraction in the Human Prostate” (PLoS One, 2016).
# Active and inactive are the calls of the source. The rule behind the calls is not given here.
# Tests used:
# [1] = Cytotoxicity against human WPMY-1 cells assessed as reduction in cell viability at 1 to 10 uM incubated for 24 hrs by WST-8 assay; format: toxicity, cell-based; settings: wpmy-1, 24 h, dose 1-10 µM
# Homo sapiens [2] = species on record: Homo sapiens; experiment: Inhibition of phenylephrine induced prostate cancer patient derived human Prostate gland strips contraction assessed as reduction in KCl-induced contraction at 30 uM by organ-bath analysis; format: functional, tissue-based
# Outline: (§1)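 Human prostate strips (6 x 3 x 3 mm) in aerated (95% O2/5% CO2) Krebs-Henseleit, 37°C, pH 7.4, resting tone 4.9 mN after 45 min equilibration; reference contraction to 80 mM KCl, washout, then inhibitor or DMSO added before cumulative noradrenaline, phenylephrine or endothelin concentration-response curves or EFS frequency-response curves; tension expressed as % of KCl contraction.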
# Homo sapiens [3] = species on record: Homo sapiens; experiment: Inhibition of endothelin-1 induced prostate cancer patient derived human Prostate gland strips contraction assessed as reduction in KCl-induced contraction at 30 uM by organ-bath analysis; format: functional, tissue-based; outline: as §1
# Homo sapiens [4] = species on record: Homo sapiens; experiment: Inhibition of endothelin-2 induced prostate cancer patient derived human Prostate gland strips contraction assessed as reduction in KCl-induced contraction at 30 uM by organ-bath analysis; format: functional, tissue-based; outline: as §1
# WPMY-1 [5] = experiment: Inhibition of actin filament organization in human WPMY-1 cells assessed as degeneration of protrusions at 1 uM incubated for 24 hrs by FITC-coupled phalloidin staining based laser scanning microscopy; format: functional, cell-based
# Outline: (§2)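 Serum-starved WPMY-1 cells grown on chamber slides with inhibitor (1–10 µM) or DMSO for 24 h, then stained for F-actin with FITC-labeled phalloidin and imaged by laser scanning confocal microscopy; filament bundles, protrusions and cell shape judged visually against solvent controls; representative images from 5 independent experiments.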
# Homo sapiens [6] = species on record: Homo sapiens; experiment: Inhibition of noradrenaline induced prostate cancer patient derived human Prostate gland strips contraction assessed as reduction in KCl-induced contraction at 30 uM by organ-bath analysis; format: functional, tissue-based; outline: as §1
# [7] = Cytotoxicity against human WPMY-1 cells assessed as reduction in cell viability at 1 to 10 uM incubated for 24 to 72 hrs by WST-8 assay; format: toxicity, cell-based; settings: wpmy-1, 10 µM, TDE = time-dependent effect, dose lower 1 µM, time lower 24 hrs, dose upper 10 µM, time upper 72 hrs
# Homo sapiens [8] = species on record: Homo sapiens; experiment: Inhibition of electric field stimulation induced prostate cancer patient derived human Prostate gland strips contraction assessed as reduction in KCl-induced contraction at 10 uM by organ-bath analysis; format: functional, tissue-based; outline: as §1
# [9] = Effect on DISC1 knockdown-elicited synaptic changes in rat cortical neurons assessed as prevention of spine size reduction preincubated for 60 mins followed by APV WD solution addition and measured after 20 mins by immunofluorescence analysis; format: functional, cell-based; settings: cortical neurone
# [10] = Cytotoxicity against human WPMY-1 cells assessed as cell survival rate at 1 uM incubated for 24 hrs by WST-8 assay; format: toxicity, cell-based; settings: read-out: Survival
# Outline: (§3)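 WPMY-1 human prostate stromal cells kept in RPMI 1640 with 10% FCS and 1% penicillin/streptomycin, 37°C, 5% CO2; switched to FCS-free medium before treatment. Seeded 20,000 cells/well, grown 24 h, then exposed to inhibitor or DMSO (1, 5, 10 µM) for 24, 48 or 72 h with separate controls per period. WST-8 (CCK-8) added, absorbance 450 nm after 2 h at 37°C; 5 independent experiments, means ±SEM.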
# [11] = Cytotoxicity against human WPMY-1 cells assessed as reduction in cell proliferation at 1 to 10 uM incubated for 24 hrs by EdU incorporation assay; format: toxicity, cell-based; design: scale not given: the % may be the effect or the level left; settings: wpmy-1, 24 h, dose 1-10 µM
# WPMY-1 [12] = experiment: Inhibition of actin filament organization in human WPMY-1 cells at 1 to 10 uM incubated for 24 hrs by FITC-coupled phalloidin staining based laser scanning microscopy; format: functional, cell-based; settings: dose 1-10 µM; outline: as §2
# Homo sapiens [13] = species on record: Homo sapiens; experiment: Inhibition of electric field stimulation induced prostate cancer patient derived human Prostate gland strips contraction assessed as reduction in KCl-induced contraction at 30 uM at 2 to 32 Hz frequency by organ-bath analysis; format: functional, tissue-based; outline: as §1
# WPMY-1 [14] = experiment: Inhibition of actin filament organization in human WPMY-1 cells assessed as reduction in degree of actin polymerization at 1 uM incubated for 24 hrs by FITC-coupled phalloidin staining based laser scanning microscopy; format: functional, cell-based; outline: as §2
# [15] = target: Serine/threonine-protein kinase PAK 3 (Homo sapiens, UniProt O75914); experiment: Inhibition of full length PAK3 (unknown origin) assessed s reduction in substrate phosphorylation using peptide as substrate by FRET based Z-LYTE kinase assay
# Homo sapiens [16] = species on record: Homo sapiens; experiment: Inhibition of endothelin-1 induced prostate cancer patient derived human Prostate gland strips contraction assessed as reduction in KCl-induced contraction at 10 uM by organ-bath analysis; format: functional, tissue-based; outline: as §1
# [17] = Inhibition of actin filament organization in human WPMY-1 cells assessed as rounded cell shape without protrusion at 5 to 10 uM incubated for 24 hrs by FITC-coupled phalloidin staining based laser scanning microscopy; format: functional; settings: dose 5-10 µM; outline: as §2
# [18] = target: Serine/threonine-protein kinase PAK 2 (Homo sapiens, UniProt Q13177); experiment: Inhibition of full length PAK2 (unknown origin) assessed s reduction in substrate phosphorylation using peptide as substrate by FRET based Z-LYTE kinase assay
# WPMY-1 [19] = experiment: Inhibition of actin filament organization in human WPMY-1 cells at 1 uM incubated for 24 hrs by FITC-coupled phalloidin staining based laser scanning microscopy; format: functional, cell-based; outline: as §2
# [20] = Cytotoxicity against human WPMY-1 cells assessed as cell survival rate at 5 to 10 uM incubated for 48 to 72 hrs by WST-8 assay; format: toxicity, cell-based; settings: dose lower 5 µM, time lower 48 hrs, dose upper 10 µM, time upper 72 hrs, read-out: Survival; outline: as §3
# Homo sapiens [21] = species on record: Homo sapiens; experiment: Inhibition of electric field stimulation induced prostate cancer patient derived human Prostate gland strips contraction assessed as reduction in KCl-induced contraction at 100 uM by organ-bath analysis; format: functional, tissue-based; outline: as §1
# [22] = Cytotoxicity against human WPMY-1 cells assessed as cell survival rate at 10 uM incubated for 48 to 72 hrs by WST-8 assay; format: toxicity, cell-based; settings: time 48-72 hrs, read-out: Survival; outline: as §3
# Homo sapiens [23] = species on record: Homo sapiens; experiment: Inhibition of electric field stimulation induced prostate cancer patient derived human Prostate gland strips contraction assessed as reduction in KCl-induced contraction at 300 uM at 32 Hz frequency by organ-bath analysis; format: functional, tissue-based; outline: as §1
# [24] = Cytotoxicity against human WPMY-1 cells assessed as cell survival rate at 1 uM incubated for 24 to 72 hrs by WST-8 assay; format: toxicity, cell-based; settings: time 24-72 hrs, read-out: Survival; outline: as §3
# Homo sapiens [25] = species on record: Homo sapiens; experiment: Inhibition of noradrenaline induced prostate cancer patient derived human Prostate gland strips contraction assessed as reduction in KCl-induced contraction at 300 uM by organ-bath analysis; format: functional, tissue-based; outline: as §1
# Homo sapiens [26] = species on record: Homo sapiens; experiment: Inhibition of phenylephrine induced prostate cancer patient derived human Prostate gland strips contraction assessed as reduction in KCl-induced contraction at 300 uM by organ-bath analysis; format: functional, tissue-based; outline: as §1
# Chain of Serine/threonine-protein kinase PAK 3 (O75914 whole entry): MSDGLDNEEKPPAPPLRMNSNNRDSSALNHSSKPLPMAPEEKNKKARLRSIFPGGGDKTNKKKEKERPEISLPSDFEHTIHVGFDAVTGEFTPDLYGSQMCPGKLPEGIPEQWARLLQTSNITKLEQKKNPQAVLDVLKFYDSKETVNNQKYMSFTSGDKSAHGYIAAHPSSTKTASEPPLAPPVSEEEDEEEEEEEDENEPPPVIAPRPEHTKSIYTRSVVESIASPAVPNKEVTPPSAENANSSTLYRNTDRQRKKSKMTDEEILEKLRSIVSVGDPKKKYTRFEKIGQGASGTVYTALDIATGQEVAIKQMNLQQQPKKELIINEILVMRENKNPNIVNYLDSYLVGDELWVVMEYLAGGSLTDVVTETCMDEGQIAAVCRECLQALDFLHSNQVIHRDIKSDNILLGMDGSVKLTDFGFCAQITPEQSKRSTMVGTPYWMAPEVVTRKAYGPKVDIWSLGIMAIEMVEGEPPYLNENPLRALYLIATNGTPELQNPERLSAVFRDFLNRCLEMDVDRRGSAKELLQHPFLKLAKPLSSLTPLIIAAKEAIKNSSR
# Chain of Serine/threonine-protein kinase PAK 2 (Q13177 whole entry): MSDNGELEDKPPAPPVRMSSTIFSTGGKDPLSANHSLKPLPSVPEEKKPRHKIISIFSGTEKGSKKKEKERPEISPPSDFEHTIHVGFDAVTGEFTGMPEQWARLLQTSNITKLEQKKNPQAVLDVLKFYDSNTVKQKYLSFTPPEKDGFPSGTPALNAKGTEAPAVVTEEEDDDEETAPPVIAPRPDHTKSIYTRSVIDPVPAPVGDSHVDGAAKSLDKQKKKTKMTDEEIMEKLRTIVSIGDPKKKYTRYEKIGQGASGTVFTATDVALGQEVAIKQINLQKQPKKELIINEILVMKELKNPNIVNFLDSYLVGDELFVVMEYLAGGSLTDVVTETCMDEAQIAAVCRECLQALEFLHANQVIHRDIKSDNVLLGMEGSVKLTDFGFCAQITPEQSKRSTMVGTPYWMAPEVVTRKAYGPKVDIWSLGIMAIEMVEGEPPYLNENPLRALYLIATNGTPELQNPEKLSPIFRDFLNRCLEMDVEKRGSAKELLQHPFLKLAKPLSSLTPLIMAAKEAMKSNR
smiles,measurement,setting,value
CCn1c(=O)c(-c2ccc(Cl)cc2Cl)cc2cnc(Nc3ccc(N4CCNCC4)c(F)c3)nc21,Activity,[1],Dose-Dependent Effect
same,inhibition,Homo sapiens [2],inactive
same,inhibition,Homo sapiens [3],Active
same,inhibition,Homo sapiens [4],Active
same,inhibition,WPMY-1 [5],Active
same,inhibition,Homo sapiens [6],inactive
same,Activity,[7],Tde
same,inhibition,Homo sapiens [8],inactive
same,EC50,[9],500 nM
same,"viability at 24 h, 1 µM",[10],55%
same,Activity,[11],45%
same,inhibition,WPMY-1 [12],Dose-Dependent Effect
same,inhibition,Homo sapiens [13],Active
same,inhibition,WPMY-1 [14],Active
same,IC50,[15],10 nM
same,inhibition,Homo sapiens [16],inactive
same,inhibition (INH),[17],100%
same,IC50,[18],10 nM
same,inhibition,WPMY-1 [19],Active
same,viability at up to 10 µM,[20],1%
Oc1ccc2ccccc2c1SSc1c(O)ccc2ccccc12,Activity,[1],Dose-Dependent Effect
same,inhibition,WPMY-1 [5],Active
same,inhibition,Homo sapiens [21],inactive
same,Activity,[7],Tde
same,viability at 10 µM,[22],1%
same,Activity,[11],41%
same,inhibition,WPMY-1 [12],Dose-Dependent Effect
same,inhibition,WPMY-1 [14],Active
same,inhibition,Homo sapiens [23],Active
same,viability at 1 µM,[24],55%
same,inhibition,Homo sapiens [25],inactive
same,inhibition (INH),[17],100%
same,inhibition,WPMY-1 [19],Active
same,inhibition,Homo sapiens [26],inactive
